Assays:
[1] = molecular target: Protein farnesyltransferase (Homo sapiens, UniProt P49354+P49356); experiment: In vitro inhibitory activity to reduce the human farnesyltransferase catalyzed incorporation of [3H]FPP into recombinant Ras-CVIM; format: functional
Procedure, shortened: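 Human FPTase, [3H]FPP incorporated into recombinant Ras-CVIM. Enzyme at 1 nM, or 10 pM for some compounds.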

[2] = molecular target: Protein farnesyltransferase (Rattus norvegicus, UniProt Q02293+Q04631); experiment: In vitro ability to displace radiolabeled FTI from farnesyltransferase in cultured Ha-ras transformed RAT1 cells; format: cell-based
Procedure, shortened: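 Competitive binding in v-Ha-ras transformed RAT1 cells seeded at 200,000 cells/well and cultured 16 h. [125I]-labelled FTI radiotracer diluted to 1 nM in culture medium with test FTI is added to the monolayers. Incubation 4 h at 37 °C, PBS rinse, trypsinization, gamma counting. Nonspecific binding is taken with 1000-fold excess unlabeled FTI.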

[3] = molecular target: Geranylgeranyl transferase type I (Homo sapiens, UniProt P49354+P53609); experiment: In vitro inhibitory activity to reduce the human geranylgeranyl transferase type I (GGPTase-1)-catalyzed incorporation of 3H GGPP (100 nM) into K-Ras-derived peptide; format: functional
[4] = Clearance by iv administration in dogs at a dose of 1 mg/kg; conditions: dog, in vivo
[5] = rat

N#Cc1ccc2cc1Oc1ccc3cccc(c3c1)NC(=O)CNC(=O)Cc1cncn1C2
IC50 [1]: 3.8 nM
IC50 [2]: 67 nM
IC50 [3]: 150 nM

N#Cc1ccc2cc1Oc1ccc3cccc(c3c1)NC(=O)[C@@H](Cc1ccccc1)NCc1cncn1C2
IC50 [1]: 0.47 nM
IC50 [2]: 17 nM
IC50 [3]: 66 nM

N#Cc1ccc2cc1Oc1ccc3cccc(c3c1)NC(=O)[C@@H](Cc1cccs1)NCc1cncn1C2
IC50 [1]: 2.1 nM
IC50 [2]: 43 nM
IC50 [3]: 72 nM

N#Cc1ccc2cc1Oc1ccc3cccc(c3c1)N1CCN(CC1=O)Cc1cncn1C2
clearance [4]: 5.1 mL/min/kg
half-life [5]: 1 h

CN1C(=O)CNC(=O)Cc2cncn2Cc2ccc(C#N)c(c2)Oc2ccc3cccc1c3c2
IC50 [1]: 6.6 nM
IC50 [2]: 65 nM
IC50 [3]: 1090 nM

CN1C(=O)CNCc2cncn2Cc2ccc(C#N)c(c2)Oc2ccc3cccc1c3c2
IC50 [1]: 15 nM
IC50 [2]: 55 nM
IC50 [3]: 6720 nM

CC[C@H]1NCc2cncn2Cc2ccc(C#N)c(c2)Oc2ccc3cccc(c3c2)NC1=O
IC50 [1]: 1.2 nM
IC50 [2]: 410 nM
IC50 [3]: 469 nM

CN1Cc2cncn2Cc2ccc(C#N)c(c2)Oc2ccc3cccc(c3c2)NC(=O)[C@H]1Cc1ccccc1
IC50 [1]: 2.7 nM
IC50 [2]: 184 nM
IC50 [3]: 350 nM

N#Cc1ccc2cc1Oc1ccc3cccc(c3c1)NC(=O)CNCc1cncn1C2
IC50 [1]: 4.3 nM
IC50 [2]: 37 nM
IC50 [3]: 675 nM

C[C@@H]1NCc2cncn2Cc2ccc(C#N)c(c2)Oc2ccc3cccc(c3c2)NC1=O
IC50 [1]: 11 nM
IC50 [2]: 248 nM
IC50 [3]: 4820 nM

N#Cc1ccc2cc1Oc1ccc3cccc(c3c1)NC(=O)CN(Cc1ccccc1)Cc1cncn1C2
IC50 [1]: 2.6 nM
IC50 [2]: 29.6 nM
IC50 [3]: > 20000 nM

C[C@@H]1C(=O)Nc2cccc3ccc(cc23)Oc2cc(ccc2C#N)Cn2cncc2CN1Cc1ccccc1
IC50 [1]: 18 nM
IC50 [2]: 240 nM
IC50 [3]: > 20000 nM

N#Cc1ccc2cc1Oc1ccc3cccc(c3c1)C(=O)NCCNC(=O)Cc1cncn1C2
IC50 [1]: 2.5 nM
IC50 [2]: 409 nM
IC50 [3]: 250 nM

C[C@@H]1C(=O)Nc2cccc3ccc(cc23)Oc2cc(ccc2C#N)Cn2cncc2CN1C
IC50 [1]: 7 nM
IC50 [2]: > 100 nM
IC50 [3]: 1220 nM

CN1CC(=O)Nc2cccc3ccc(cc23)Oc2cc(ccc2C#N)Cn2cncc2C1
IC50 [1]: 5.7 nM
IC50 [2]: 196 nM
IC50 [3]: 2070 nM

N#Cc1ccc2cc1Oc1ccc3cccc(c3c1)NC(=O)[C@@H](Cc1ccccc1)NC(=O)Cc1cncn1C2
IC50 [1]: 3.5 nM
IC50 [2]: 310 nM
IC50 [3]: 29 nM

N#Cc1ccc2cc1Oc1ccc3cccc(c3c1)C(=O)NCCNCc1cncn1C2
IC50 [1]: 4.5 nM
IC50 [2]: 7.1 nM
IC50 [3]: 77 nM

C[C@H]1NC(=O)Cc2cncn2Cc2ccc(C#N)c(c2)Oc2ccc3cccc(c3c2)NC1=O
IC50 [1]: 3.3 nM
IC50 [2]: 258 nM
IC50 [3]: 50 nM

N#Cc1ccc2cc1Oc1ccc3cccc(c3c1)NC(=O)[C@@H](Cc1ccccc1)N(Cc1ccccc1)Cc1cncn1C2
IC50 [1]: 50 nM
IC50 [2]: 574 nM
IC50 [3]: > 20000 nM

N#Cc1ccc2cc1Oc1ccc3cccc(c3c1)C(=O)NCCCNCc1cncn1C2
IC50 [1]: 2.3 nM
IC50 [2]: 99 nM
IC50 [3]: 890 nM

C[C@H]1NCc2cncn2Cc2ccc(C#N)c(c2)Oc2ccc3cccc(c3c2)NC1=O
IC50 [1]: 1.3 nM
IC50 [2]: 23 nM
IC50 [3]: 313 nM

C[C@H]1NCc2cncn2Cc2ccc(C#N)c(c2)Oc2ccc3cccc(c3c2)N(C)C1=O
IC50 [1]: 16 nM
IC50 [2]: 17 nM
IC50 [3]: 3160 nM

N#Cc1ccc2cc1Oc1ccc3cccc(c3c1)NC(=O)[C@@H](Cc1cccnc1)NCc1cncn1C2
IC50 [1]: 1.8 nM
IC50 [2]: 1310 nM
IC50 [3]: 147 nM

CN1CC(=O)N(C)c2cccc3ccc(cc23)Oc2cc(ccc2C#N)Cn2cncc2C1
IC50 [1]: 8.4 nM
IC50 [2]: 13 nM
IC50 [3]: 12800 nM

C[C@@H]1C(=O)N(C)c2cccc3ccc(cc23)Oc2cc(ccc2C#N)Cn2cncc2CN1C
IC50 [2]: 15 nM
IC50 [3]: 6760 nM

— ChEMBL document CHEMBL1134760, “Evaluation of amino acid-based linkers in potent macrocyclic inhibitors of farnesyl-protein transferase” (Bioorg Med Chem Lett, 2001)
